Measured values of several laboratories.
Each line is one published result; the experiments were not run side by side.
Target: Vascular endothelial growth factor receptor 2 (KDR, Homo sapiens, UniProt P35968)

Cc1cc(-n2nc(Cc3cc(F)cc(C(F)(F)F)c3)nc2C)ccc1C(N)=O  remaining binding (cell-free assay, competition with immobilised ligand; 1 µM): 100%
O=C(Nc1c[nH]nc1C(=O)NC1CCNCC1)c1cc(F)cc(F)c1  remaining binding (binding, competition with immobilised ligand; 1 µM): 93%
O=C(NCCCC1CCCCC1)c1ccc(CNC(=O)c2cnn(-c3ccccc3)c2C(F)(F)F)cc1  remaining binding (cell-free assay, competition with immobilised ligand; 0.1 µM): 97%
N#Cc1ccccc1CSc1nnc2c(n1)[nH]c1ccccc12  remaining binding (binding, competition with immobilised ligand; 10 µM): 95%
CN(CCCC(F)(F)F)c1nccc(-c2cnn3ncccc23)n1  remaining binding (binding; 1 µM): 100%
O=C(c1ccc(Nc2ncc(Cl)c(-c3ccc(Cl)s3)n2)cc1)N1CCC(N2CCCC2)CC1  remaining binding (binding, competition with immobilised ligand; 1 µM): 2.2%
COc1ccc2c(O[C@@H]3C[C@H]4C(=O)N[C@]5(C(=O)O)CC5/C=C\CCCCC[C@H](NC(=O)OC5CCCC5)C(=O)N4C3)cc(-c3csc(NC(=O)C(C)C)n3)nc2c1C (stereo partly shown)  remaining binding (cell-free assay, competition with immobilised ligand; 1 µM): 83%
COc1ncc2cc3ccccc3nc2c1C#N  remaining binding (cell-free assay, competition with immobilised ligand; 5 µM): 100%
N[C@H]1CCN(c2nccc(-c3cnn4ncccc34)n2)C1  remaining binding (binding; 1 µM): 100%
N#CC1(c2ccccn2)CCN(Cc2cc(C(=O)N3CCCC3)c(=O)n3ccccc23)CC1  remaining binding (cell-free assay, competition with immobilised ligand; 1 µM): 92%
O=C(NCCCN1CCOCC1)c1ccc(Nc2ncc(Cl)c(-c3ccc(Cl)s3)n2)cc1  remaining binding (binding, competition with immobilised ligand; 1 µM): 13%
O=C(Nc1cnc(Oc2ccc(F)cc2)nc1)N1CCc2ncccc2[C@@H]1c1ccc(F)cc1  remaining binding (cell-free assay, competition with immobilised ligand; 1 µM): 88%
c1cnn2ncc(-c3ccnc(N4CCC45COC5)n3)c2c1  remaining binding (binding; 1 µM): 67%
O=C(c1ccc(Nc2ncc(Cl)c(-c3cc4ccccc4s3)n2)cc1)N1CCC(N2CCCC2)CC1  remaining binding (binding, competition with immobilised ligand; 1 µM): 12%
c1cncc(-c2cccc(Nc3nccc(NC4CCCCC4)n3)c2)c1  remaining binding (binding, competition with immobilised ligand; 10 µM): 69%
C[C@H]1CCN(c2nccc(-c3cnn4ncccc34)n2)C1  remaining binding (binding; 1 µM): 92%
COc1cnc(Nc2cccc(S(N)(=O)=O)c2)nc1N1CCN(c2ccccc2)CC1  remaining binding (binding, competition with immobilised ligand; 1 µM): 83%
CO[C@@H](C)c1c(Nc2ccc([C@@H](N(C)C(=O)C3CCS(=O)(=O)CC3)C(F)(F)F)cc2)cnc2cc(Cl)nn12  remaining binding (cell-free assay, competition with immobilised ligand; 1 µM): 95%
C[C@@H](c1ccc(-n2cnc3c(N)ncnc32)cc1)N1CCc2nn(C)c(Cc3ccccc3)c2C1=O  remaining binding (binding, competition with immobilised ligand; 0.1 µM): 69%
CCN1CCN(Cc2ccc(C(=O)Nc3ccc(C)c(Oc4ccc5c(c4)CC(=O)N5)c3)cc2C(F)(F)F)CC1  remaining binding (binding, competition with immobilised ligand; 1 µM): 100%
CC1CCCN1c1nccc(-c2cnn3ncccc23)n1 (stereo not shown)  remaining binding (binding; 1 µM): 100%
C[C@@H]1CN(c2ccc3ncc(-c4ccc5[nH]nc(C6CC6)c5c4)n3n2)C[C@H](C)O1  remaining binding (binding, competition with immobilised ligand; 0.5 µM): 100%
CCCOc1ccc([C@@H]2[C@@H](C(=O)O)[C@H](c3ccc4c(c3)OCO4)CN2CC(=O)Nc2c(CC)cccc2CC)cc1  remaining binding (cell-free assay, competition with immobilised ligand; 1 µM): 72%
F[C@@H]1CCN(c2nccc(-c3cnn4ncccc34)n2)C1  remaining binding (binding; 1 µM): 100%
COC(=O)Nc1nc2ccc(C(=O)c3ccccc3)cc2[nH]1  remaining binding (cell-free assay, competition with immobilised ligand; 10 µM): 30%
